# Hits are enriched below; roughly 3.4% of the tested compounds scored in any of these assays.
# IMP-1 inh: blocks Pseudomonas aeruginosa IMP-1 metallo-beta-lactamase; inhibition, % at 5.6 µM; purified IMP-1, nitrocefin hydrolysis, epi-absorbance fluorescence; actives 0.45% (n = 290,000);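 active means inhibition above the mean plus 3 SD of all compounds in the same screening run, cut at about 4.5% in these data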;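 further: 0% = IMP-1 with DMSO and 100% = DMSO wells lacking enzyme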
#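 System: purified recombinant IMP-1 beta-lactamase. Medium: Zinc- and detergent-supplemented HEPES buffer, pH 7.1. Compound: one 5.6 µM dose […]. Schedule: 15 min preincubation plus 25 min reaction at 25 °C. Technique: Epi-absorbance fluorescence, 480 nm excitation, 530 nm emission.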
# CHT allo act: human CHT allosteric activation; Q9GZV3; B-score at 10 µM; AID 488977; actives 0.49% (n = 310,000); CHT-expressing cells, membrane potential dye, choline EC20; hits give high values; LV-AA mutant CHT in HEK293 cells;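 active means initial fluorescence not abnormally high and integrated response B-score, plate-corrected, over 3 SD above library mean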
# TMEM16A act: mouse TMEM16A channel activation, primary screen; Q8BHY3; HEK293 TMEM16A/YFP-H148Q/I152L, iodide quench fluorescence; hits give low values; B-score at 10 µM; actives 0.3% (n = 340,000); AID 623877;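 active means fluorescence-ratio B-score plate-corrected deviation score at least 3 library SD below zero, with starting fluorescence score within 5 deviations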;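 further: channel opened by trigger with iodide after compound preincubation; score built on the fluorescence ratio of max minus min over baseline; more negative score means more quench and so TMEM16A activation or potentiation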
# Target sequence (Q8BHY3 whole entry, looked up): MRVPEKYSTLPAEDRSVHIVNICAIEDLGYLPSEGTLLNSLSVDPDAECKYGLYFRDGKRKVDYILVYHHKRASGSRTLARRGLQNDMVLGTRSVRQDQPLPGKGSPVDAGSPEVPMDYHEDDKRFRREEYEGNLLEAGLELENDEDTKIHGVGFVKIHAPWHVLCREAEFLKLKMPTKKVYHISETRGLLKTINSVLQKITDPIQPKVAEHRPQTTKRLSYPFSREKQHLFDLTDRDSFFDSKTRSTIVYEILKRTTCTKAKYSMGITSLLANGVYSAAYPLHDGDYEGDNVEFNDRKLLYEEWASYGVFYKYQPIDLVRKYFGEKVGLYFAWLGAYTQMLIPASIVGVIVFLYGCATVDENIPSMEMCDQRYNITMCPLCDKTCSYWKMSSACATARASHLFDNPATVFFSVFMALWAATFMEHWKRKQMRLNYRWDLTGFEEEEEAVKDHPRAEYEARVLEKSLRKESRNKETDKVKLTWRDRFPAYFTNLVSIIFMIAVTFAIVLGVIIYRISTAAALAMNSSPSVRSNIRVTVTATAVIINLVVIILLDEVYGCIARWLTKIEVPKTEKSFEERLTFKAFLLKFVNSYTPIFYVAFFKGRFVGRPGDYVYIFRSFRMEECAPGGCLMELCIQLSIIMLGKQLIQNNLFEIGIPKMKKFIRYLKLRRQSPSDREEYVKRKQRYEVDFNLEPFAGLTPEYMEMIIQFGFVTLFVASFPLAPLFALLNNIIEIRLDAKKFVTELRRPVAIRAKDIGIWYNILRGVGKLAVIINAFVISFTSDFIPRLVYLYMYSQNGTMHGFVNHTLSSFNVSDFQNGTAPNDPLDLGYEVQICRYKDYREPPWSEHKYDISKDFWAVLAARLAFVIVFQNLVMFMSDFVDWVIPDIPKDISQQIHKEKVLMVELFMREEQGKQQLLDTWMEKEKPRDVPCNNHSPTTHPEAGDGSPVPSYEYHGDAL
# VIM-2 inh: blocks Pseudomonas aeruginosa VIM-2 metallo-beta-lactamase | AID 1527 | purified VIM-2, nitrocefin hydrolysis, epi-absorbance fluorescence | actives 0.89% (n = 290,000) | inhibition, % at 5.6 µM;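 active means inhibition above the mean of all tested compounds plus 3 SD, cutoff set per screening run, cut at about 7.5% in these data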;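 further: red hydrolysis product quenches plate fluorescence so inhibitors raise well fluorescence; 0% = enzyme with DMSO and 100% = DMSO without enzyme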
# CHT block: human CHT choline transport inhibition | B-score at 10 µM | CHT-expressing cells, membrane potential dye, choline response; hits give low values | Q9GZV3 | actives 0.86% (n = 310,000);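 active means B-score over 3 SD under the library average, and starting fluorescence ratio not unusually high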;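 further: choline stimulus applied at its EC90 after an EC20 pre-addition; B-score computed on integrated fluorescence ratio after choline addition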
# TMEM16A inh: inhibitors of mouse TMEM16A calcium-activated chloride channel; AID 588511; normalized B-score (activity score, 25-100; higher = stronger inhibition) at 10 µM; actives 1.2% (n = 310,000); HEK293 TMEM16A/YFP iodide influx fluorescence, ionomycin;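 active means ratio plate-corrected score three or more library SD toward inhibition, starting fluorescence score within five deviations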;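 further: score derived from kinetic fluorescence span divided by baseline fluorescence per well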
# The depositor's hits bear a star; i = inactive; · = not tested or not shown.
SMILES,IMP-1 inh,CHT allo act,TMEM16A act,VIM-2 inh,CHT block,TMEM16A inh
O=[N+]([O-])c1ccc(N=Nc2ccc(O)cc2O)cc1,0,i,i,-7,-9.9*,100*
O=C(Nc1ccc(Cl)c(C(F)(F)F)c1)NC1CC2CCCC(C1)N2Cc1ccccc1 (stereo unspecified),-2,i,·,-2,i,100*
C(=C\c1ccccc1)/C=N/N1CCN(c2ccccn2)CC1,-2,i,i,1,i,i
COc1cc(C2c3sc(=O)[nH]c3SC3C4CCC(C4)C23)ccc1O (stereo unspecified),3,i,i,8.8*,i,i
Cc1ccc(-n2c(CCc3ccccc3)n[nH]c2=S)cc1C,-4,i,i,-1,i,i
O=c1c2c3c(sc2nc2sc(C4CC4)nn12)CCCC3,-5,i,i,-3,i,25*
COc1ccccc1/C=C1\SC(=S)N(C(C(=O)O)c2ccccc2)C1=O (stereo unspecified),-1,i,i,9.4*,i,i
CCC(C(=O)OCC(=O)Nc1ccc(OC)cc1OC)c1ccccc1 (stereo unspecified),-3,i,i,-3,i,i
CC(=O)C1=C(O)C(=O)N(c2ccc(C(=O)O)cc2)C1c1ccccc1 (stereo unspecified),-2,i,-14*,0,i,i
OCC1(Cc2cccc(C(F)(F)F)c2)CCN(Cc2cc3ccccc3o2)CC1,-3,i,i,-3,i,i
COCCN(C(=S)Nc1cccc(OC)c1)C(C)c1cccs1 (stereo unspecified),-4,i,i,-5,i,i
O=C(NC1=NC2CCCCC2N1)c1ccccc1 (stereo unspecified),1,i,-6.6*,3,i,i
CC(C)(C)[C@@H]1COC(=O)[C@H](Cc2ccc(F)cc2)C/C=C\C[C@H](CC(=O)N(CCO)Cc2ccccc2)C(=O)N1,·,·,i,·,·,·
Cc1ccc(-c2nnc(N3CCCCC3)c3ccccc23)cc1,-2,i,i,2,i,i
C[C@@H]1C[C@H]2[C@@H]3CCC4=CC(=O)C=C[C@]4(C)[C@@]3(Cl)[C@@H](O)C[C@]2(C)[C@@]1(OC(=O)c1ccco1)C(=O)CCl,·,i,i,·,i,i
CCN(CCCNC(=O)CCc1nc(-c2ccc(OC)cc2)no1)c1cccc(C)c1,-3,i,i,-4,i,100*
Cc1c(Cl)cccc1-c1ccc(CNCc2ccccn2)o1,-2,i,i,7.9*,i,i
O=C(CCNC(=O)c1ccc([N+](=O)[O-])cc1)NC1CCCCCC1,·,·,i,·,·,·
Cc1cccc(CC2CC(=O)N(c3nc4ccccc4s3)C2=O)c1 (stereo unspecified),8.6*,i,i,1,i,i
COC(=O)c1ccc(CN(c2ccc(C(=O)O)c(O)c2)S(=O)(=O)c2ccc(Cl)c([N+](=O)[O-])c2)cc1,0,i,i,0,i,100*
Cc1c(-n2c(-c3ccccc3Cl)n[nH]c2=S)c(=O)n(-c2ccccc2)n1C,-5,i,i,74*,i,i
O=C(COC(=O)c1cc(S(=O)(=O)N2CCCC2)ccc1O)Nc1ccc(SC(F)F)cc1,·,·,-26*,·,·,·
C/C(CC(=O)Nc1cccc2c1CCCC2)=N\NC=O,-2,i,i,-2,i,i
O=C(O)CCN1CCN(S(=O)(=O)c2ccc3ccccc3c2)CC1,-4,i,i,-2,i,i
Cn1c(C(=O)NCc2cccs2)cc2c(=O)n(C)c3ccccc3c21,-4,i,i,-1,i,i
SMILES,IMP-1 inh,CHT allo act,TMEM16A act,VIM-2 inh,CHT block,TMEM16A inh
Cc1cccc(-n2cnc(C(=O)O)c2)n1,-1,i,i,9.7*,i,i
CN(C)CCCN(C(=O)c1ccc(S(=O)(=O)N2CCCCCC2)cc1)c1nc2c(F)cc(F)cc2s1,·,i,i,·,i,i
O=C(Cc1ccc(Cl)cc1)Nc1ccccc1C(=O)N1CCCCC1,-4,i,i,-3,i,i
CC(C)(C)C1COc2ccccc2N1C(=O)c1ccccc1Cl (stereo unspecified),-3,i,-15*,-3,i,i
COc1ccc(C(=O)C2CCCN(C/C=C/c3ccccc3OC)C2)c(OC)c1 (stereo unspecified),1,i,-5.1*,1,i,i
CCOc1ccccc1N(CC(=O)OC)S(C)(=O)=O,4.9*,i,i,-2,i,i
CC(C)(C)C(=O)Nc1nc(=S)ss1,2,i,i,-3,-5.5*,100*
Cc1cccc(C(=O)NNC(=O)c2cccc(C)c2)c1,0,i,i,-1,i,i
COc1ccc(OC)c(CCNC(=O)CN2C(=O)COc3ccc(S(=O)(=O)N4CCOCC4)cc32)c1,-2,i,i,1,i,i
Cn1cnc(C(=O)NCc2ccccc2)c1C(=O)NCc1ccccc1,·,·,i,·,·,·
CC1CCN(C(=O)C2CCN(CC(C)c3ccccc3)CC2)CC1 (stereo unspecified),-1,i,i,0,i,25*
Cn1c(Sc2ccc(Cl)cc2)c(C=O)c2ccccc21,-1,i,i,-2,i,i
CCOC(OCC)c1cn(Cc2ccc3c(c2)C(=O)c2ccccc2C3=O)nn1,-1,i,·,9.9*,i,i
O=C(NCC1CCCO1)C1CCCN(Cc2cnn(-c3ccccc3)c2-n2cccc2)C1 (stereo unspecified),-2,i,-25*,-5,i,i
CC(=O)NC(c1ccccc1)c1c(O)ccc2ccccc12 (stereo unspecified),-2,i,-6.5*,1,i,i
COC(=O)c1ccc(CN(c2ccccn2)S(=O)(=O)c2ccccc2)cc1,-2,i,i,0,i,i
CCCCN(CC)CCNC(=O)c1cc2c(=O)[nH]c3ccc(C)cc3c2s1,-3,i,i,8.3*,i,i
Cn1c(C(=O)N2CCCCCC2)cc2c(=O)n(C)c3ccccc3c21,-2,i,i,8.2*,i,i
c1ccc(-c2nn3c(-c4ccco4)nnc3s2)nc1,-4,i,i,9.7*,i,i
Cc1cc2cc(CN(Cc3cccs3)C(=S)NCc3ccco3)c(=O)[nH]c2cc1C,-1,i,i,8.6*,i,i
O=S(=O)(c1ccccc1)N1CCN(c2nnc(-c3ccccc3)c3ccccc23)CC1,-5,i,i,-2,i,i

# Assay outcomes from PubChem BioAssay.
